ChEMBL document CHEMBL1139405, “N-Propynyl analogs of beta-phenylethylidenehydrazines: synthesis and evaluation of effects on glycine, GABA, and monoamine oxidase” (Bioorg Med Chem, 2008)
Activity calls are given as the source filed them. The rule behind the calls is not given here.

Legend:
[1] = target: 4-aminobutyrate aminotransferase, mitochondrial (Homo sapiens) (UniProt P80404); assay: Inhibition of GABA-transaminase at 10 uM
Method in brief: (§1)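 In vitro screen: GABASE incubated with compound in incubation buffer, with GABA-T activity read by a modified colorimetric method.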

[2] = target: 4-aminobutyrate aminotransferase, mitochondrial (Homo sapiens) (UniProt P80404); assay: Inhibition of GABA-transaminase at 100 uM; method in brief: as §1
Rattus norvegicus [3] = assay: Ex vivo increase in brain glycine level in Sprague-Dawley rat whole brain at 38.5 mg/kg, ip after 3 hrs relative to control; format: functional; design: dose 38.5 mg/kg
Method in brief: (§2)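 Male rats (~300 g) dosed i.p. in corn oil vehicle, killed by decapitation 3, 6 or 12 h later. Whole brains were flash-frozen, homogenized in 5 volumes ice-cold water, extracted with ice-cold methanol and centrifuged. Amino acids were derivatized with OPA/isobutyryl-L-cysteine and measured by HPLC-fluorescence on a C18 column at 30 °C. Values are % of vehicle control, N = 3–5 per group.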

Rattus norvegicus [4] = assay: Ex vivo increase in brain glycine level in Sprague-Dawley rat whole brain at 38.5 mg/kg, ip after 6 hrs relative to control; format: functional; details: route intraperitoneal; method in brief: as §2
Rattus norvegicus [5] = assay: Ex vivo inhibition of GABA-transaminase in Sprague-Dawley rat whole brain at 30 mg/kg, ip after 6 hrs relative to control; format: functional; details: route intraperitoneal
Method in brief: (§3)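 Male Sprague–Dawley rats (~300 g) dosed i.p. in corn oil, killed 3, 6 or 12 h later; whole-brain homogenate (5 volumes ice-cold water). GABA-T measured radiochemically: homogenate incubated with radiolabeled GABA in buffer containing pyridoxal phosphate, products isolated with tri-n-octylamine liquid anion exchanger, scintillation counting. Activity as % of vehicle control; N = 4–5 per group.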

Rattus norvegicus [6] = assay: Ex vivo increase in brain GABA level in Sprague-Dawley rat whole brain at 30 mg/kg, ip after 3 hrs relative to control; format: functional; details: route intraperitoneal
Method in brief: (§4)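 Male Sprague–Dawley rats (~300 g) given drug i.p. in corn oil vehicle, killed by decapitation at 3, 6 or 12 h; brains flash-frozen, homogenized in 5 volumes ice-cold water. Homogenate deproteinized in ice-cold methanol, centrifuged, OPA/isobutyryl-L-cysteine derivatized; HPLC with fluorescence detection, C18 column at 30 °C. Expressed as % of vehicle control; N = 3–5 per group.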

Rattus norvegicus [7] = assay: Ex vivo inhibition of GABA-transaminase in Sprague-Dawley rat whole brain at 30 mg/kg, ip after 3 hrs relative to control; format: functional; details: route intraperitoneal; method in brief: as §3
Rattus norvegicus [8] = assay: Ex vivo inhibition of monoamine oxidase A in Sprague-Dawley rat whole brain at 30 mg/kg, ip; format: functional; design: dose 30 mg/kg
Method in brief: (§5)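 Male Sprague–Dawley rats (~300 g) dosed i.p. in corn oil, killed at 3, 6 or 12 h; whole-brain water homogenate diluted in 0.2 M potassium phosphate pH 7.4. Activity as % of vehicle control; N = 3–6 per group.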

Rattus norvegicus [9] = assay: Ex vivo inhibition of GABA-transaminase in Sprague-Dawley rat whole brain at 30 mg/kg, ip after 12 hrs relative to control; format: functional; details: route intraperitoneal; method in brief: as §3
Rattus norvegicus [10] = assay: Ex vivo increase in brain alanine level in Sprague-Dawley rat whole brain at 30 mg/kg, ip after 3 hrs relative to control; format: functional; details: route intraperitoneal; method in brief: as §4
Rattus norvegicus [11] = assay: Ex vivo inhibition of monoamine oxidase B in Sprague-Dawley rat whole brain at 30 mg/kg, ip; format: functional; design: dose 30 mg/kg; method in brief: as §5
[12] = target: T1, Amine oxidase [flavin-containing] A (Rattus norvegicus, UniProt P21396); assay: Inhibition of rat brain monoamine oxidase A
T1 sequence (P21396 whole entry): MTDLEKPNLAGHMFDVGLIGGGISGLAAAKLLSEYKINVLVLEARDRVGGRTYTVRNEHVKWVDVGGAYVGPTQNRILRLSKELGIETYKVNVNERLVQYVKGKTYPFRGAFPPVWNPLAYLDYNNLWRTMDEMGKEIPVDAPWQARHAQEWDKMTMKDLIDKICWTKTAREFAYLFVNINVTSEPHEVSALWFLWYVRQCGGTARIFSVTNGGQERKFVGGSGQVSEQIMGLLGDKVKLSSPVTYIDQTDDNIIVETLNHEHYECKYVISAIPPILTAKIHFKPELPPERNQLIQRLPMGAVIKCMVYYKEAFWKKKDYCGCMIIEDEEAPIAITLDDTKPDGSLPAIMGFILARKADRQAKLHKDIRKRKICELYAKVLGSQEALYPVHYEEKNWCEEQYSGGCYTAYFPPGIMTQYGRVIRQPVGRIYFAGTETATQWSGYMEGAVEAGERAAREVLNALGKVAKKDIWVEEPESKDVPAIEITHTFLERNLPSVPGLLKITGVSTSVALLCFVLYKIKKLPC

Sequence of 4-aminobutyrate aminotransferase, mitochondrial (Homo sapiens) (P80404 whole entry): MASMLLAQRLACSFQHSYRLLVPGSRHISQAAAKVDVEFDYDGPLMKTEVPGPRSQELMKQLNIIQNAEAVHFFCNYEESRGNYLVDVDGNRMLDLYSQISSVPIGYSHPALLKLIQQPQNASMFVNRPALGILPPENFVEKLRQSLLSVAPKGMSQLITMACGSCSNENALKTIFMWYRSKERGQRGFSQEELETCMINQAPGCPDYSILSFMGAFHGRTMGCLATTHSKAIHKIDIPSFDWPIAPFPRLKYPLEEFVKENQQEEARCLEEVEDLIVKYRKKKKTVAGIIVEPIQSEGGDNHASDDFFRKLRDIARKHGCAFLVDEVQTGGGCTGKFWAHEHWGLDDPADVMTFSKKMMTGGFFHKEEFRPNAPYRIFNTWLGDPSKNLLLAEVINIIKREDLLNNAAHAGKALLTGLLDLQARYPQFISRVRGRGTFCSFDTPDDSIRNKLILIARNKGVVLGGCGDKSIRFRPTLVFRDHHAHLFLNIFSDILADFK

C#CCN(CC#C)/N=C/Cc1ccc(C)cc1
Activity [1]: inactive
Activity [2]: inactive

C#CCN/N=C/Cc1ccc(C)cc1
Activity [1]: inactive
Activity [2]: inactive

C#CCN/N=C/Cc1ccccc1
Activity [1]: inactive
Activity [2]: inactive
Activity (Rattus norvegicus [3]): Active
Activity (Rattus norvegicus [4]): 216%

C#CCN(CC#C)/N=C/Cc1ccccc1F
Activity [1]: inactive
Activity [2]: inactive

C#CCN(CC#C)/N=C/Cc1ccc(F)cc1
Activity [1]: inactive
Activity [2]: inactive

N/N=C\Cc1ccccc1
inhibition [1]: 10%
inhibition in vivo at 30 mg/kg (Rattus norvegicus [5]): 66%
Activity (Rattus norvegicus [6]): 418%
inhibition in vivo at 30 mg/kg (Rattus norvegicus [7]): 66%
Activity (Rattus norvegicus [8]): inactive
inhibition in vivo at 30 mg/kg (Rattus norvegicus [9]): 70%
Activity (Rattus norvegicus [10]): 489%
Activity (Rattus norvegicus [11]): inactive

C#CCN/N=C/Cc1cccc(F)c1
Activity [1]: inactive
Activity [2]: inactive

C#CCN/N=C/Cc1cccc(C(F)(F)F)c1
Activity [1]: inactive
Activity [2]: inactive

C#CCN/N=C/Cc1ccccc1C(F)(F)F
Activity [1]: inactive
Activity [2]: inactive

NNCCc1ccccc1 [PHENELZINE]
inhibition (INH) [12]: > 95%

C#CCN/N=C/Cc1cccc(OC)c1
Activity [1]: inactive
Activity [2]: inactive

C#CCN(CC#C)/N=C/Cc1ccc(Cl)cc1
Activity [1]: inactive
Activity [2]: inactive

C#CCN/N=C/Cc1ccc(F)cc1
Activity [1]: inactive
Activity [2]: inactive

C#CCN/N=C/Cc1ccccc1C
Activity [1]: inactive
Activity [2]: inactive

C#CCN(CC#C)/N=C/Cc1ccccc1Cl
Activity [1]: inactive
Activity [2]: inactive

C#CCN(CC#C)/N=C/Cc1cccc(C)c1
Activity [1]: inactive
Activity [2]: inactive

C#CCN(CC#C)/N=C/Cc1cccc(C(F)(F)F)c1
Activity [1]: inactive
Activity [2]: inactive

C#CCN/N=C/Cc1ccc(C(F)(F)F)cc1
Activity [1]: inactive
Activity [2]: inactive

C#CCN(CC#C)/N=C/Cc1ccc(C(F)(F)F)cc1
Activity [1]: inactive
Activity [2]: inactive

C#CCN/N=C/Cc1cccc(C)c1
Activity [1]: inactive
Activity [2]: inactive

C#CCN(CC#C)/N=C/Cc1ccccc1C(F)(F)F
Activity [1]: inactive
Activity [2]: inactive

C#CCN(CC#C)/N=C/Cc1ccc(OC)cc1
Activity [1]: inactive
Activity [2]: inactive

C#CCN/N=C/Cc1ccccc1F
Activity [1]: inactive
Activity [2]: inactive

C#CCN/N=C/Cc1cccc(Cl)c1
Activity [1]: inactive
Activity [2]: inactive

C#CCN(CC#C)/N=C/Cc1cccc(Cl)c1
Activity [1]: inactive
Activity [2]: inactive

C#CCN(CC#C)/N=C/Cc1ccccc1C
Activity [1]: inactive
Activity [2]: inactive

C#CCN/N=C/Cc1ccccc1OC
Activity [1]: inactive
Activity [2]: inactive

C#CCN/N=C/Cc1ccc(Cl)cc1
Activity [1]: inactive
Activity [2]: inactive

C#CCN/N=C/Cc1ccc(OC)cc1
Activity [1]: inactive
Activity [2]: inactive

C#CCN(CC#C)/N=C/Cc1ccccc1OC
Activity [1]: inactive
Activity [2]: inactive

C#CCN/N=C/Cc1ccccc1Cl
Activity [1]: inactive
Activity [2]: inactive

C#CCN(CC#C)/N=C/Cc1cccc(F)c1
Activity [1]: inactive
Activity [2]: inactive

C#CCN(CC#C)/N=C/Cc1cccc(OC)c1
Activity [1]: inactive
Activity [2]: inactive
